High-throughput results: PubChem BioAssay, Broad Institute
A selection: hits, their analogues and other compounds. The true share with any hit is near 3.3%.
Statin myotox sup: suppression of simvastatin myotoxicity | C2C12 myotubes + simvastatin, ATP luminescence, 48 h; scaled: DMSO 0, geranylgeraniol control 100 | rescue of ATP level, % at 7.49 µM | 330,000 tested, 0.78% active | AID 602340;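 active = mean ATP rescue above about 67%, or every replicate alone reaching that limit, limit read from the data, passing the limit was not always enough; inconclusive = no clear call, values can overlap the other calls; inactive = mean under the limit and some replicate under it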;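 note: myotubes were challenged with 10 µM simvastatin during compound exposure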
FGF22 binding: FGF22 (human) thermal shift binding; recombinant FGF22 thermal shift, SYPRO orange fluorescence; percent of sucrose octasulfate shift, DMSO zero; 340,000 tested, 1.5% active; activity (Tm shift, normalised), % at 9.99 µM; Q9HCT0;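 active = mean Tm shift, scaled 0 neutral to 100 positive control, at about 1.3% or above, every replicate too, limit read from the data; inconclusive = no clear call, values can overlap the other calls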
E-selectin induc: induces E-selectin expression in human endothelial cells | P16581 | HUVEC E-selectin immunofluorescence imaging; normalized: neutral wells 0, TNF-alpha wells 100 | activation, % at 7.58 µM | 260,000 tested, 0.37% active;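 active = mean E-selectin-positive cell signal at least 10% of the positive control, reached in at least 60% of replicates, without over 20% cell loss; inconclusive = no rule given, readout overlaps actives, possibly toxicity-flagged; inactive = the rest, including those meeting only one limit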
Target sequence (P16581 whole entry, looked up): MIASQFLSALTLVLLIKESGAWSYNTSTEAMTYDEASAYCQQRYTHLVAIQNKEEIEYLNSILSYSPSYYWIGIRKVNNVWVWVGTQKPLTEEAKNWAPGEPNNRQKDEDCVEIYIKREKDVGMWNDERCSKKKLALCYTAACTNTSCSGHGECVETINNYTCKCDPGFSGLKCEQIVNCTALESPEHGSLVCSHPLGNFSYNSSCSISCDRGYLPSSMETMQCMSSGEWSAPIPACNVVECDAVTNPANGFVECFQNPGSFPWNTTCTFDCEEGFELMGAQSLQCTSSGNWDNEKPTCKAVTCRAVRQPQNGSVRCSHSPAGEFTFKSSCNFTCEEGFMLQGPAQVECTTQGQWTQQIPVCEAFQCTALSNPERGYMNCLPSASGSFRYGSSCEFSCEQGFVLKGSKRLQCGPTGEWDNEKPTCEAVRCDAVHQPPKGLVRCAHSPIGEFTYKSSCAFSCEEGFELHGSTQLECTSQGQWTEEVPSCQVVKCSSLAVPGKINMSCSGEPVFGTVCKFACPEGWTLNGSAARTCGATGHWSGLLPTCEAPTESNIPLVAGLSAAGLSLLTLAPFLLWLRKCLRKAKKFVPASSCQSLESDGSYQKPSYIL
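Test system: HUVEC | Signal: Immunofluorescence imaging | Read-out: Percent E-selectin-positive cells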
Xi reactivation: activators of X-chromosome reactivation in mouse fibroblasts | XiGFP mouse fibroblasts, % GFP-positive cells imaging, 3 d; cells co-treated with 5-aza-dC sensitizer; scaled so ellipticine positive control = 100% | 360,000 tested, 0.055% active | AID 743238 | activation, % at 7.58 µM;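 active = mean normalized replicate activation at least 10% and every replicate at or above 10%; inconclusive = only one of the two criteria met; inactive = mean below 10% and not all replicates reach 10%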;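 note: 0% = median of on-plate neutral control wells and 100% = ellipticine 6 µM median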
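assay system = SV40-immortalized XiGFP fibroblast cells, line 68-5-11 | buffer or medium = DMEM plus 5-aza-dC sensitizer | doses = single-point pinned compound dosing | times = 3-day compound exposure, then 15 min fixation at room temperature | benchmarks = positive control ellipticine, 6 µM final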
DENV2 CPE: protects cells from dengue virus 2 cytopathic effect | DENV2-infected cells, cytopathic effect rescue, plate reader | CPE inhibition, % at 9.99 µM | 350,000 tested, 1.7% active | AID 651640; in the data active = CPE inhibition above about 20%, passing the limit was not always enough; inconclusive = no clear call, values can overlap the other calls; tested in BHK-21 cells;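 note: 0% = median of neutral control wells and 100% = median of positive control wells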
PglD DTNB: PglD (C. jejuni) enzyme inhibition | purified PglD enzyme, DTNB colorimetric CoA detection | AID 602405 | inhibition, % at 12.5 µM | 360,000 tested, 0.098% active; in the data active = inhibition above about 16%, passing the limit was not always enough; inconclusive = no clear call, values can overlap the other calls
Numbers without * were called inactive; ? = inconclusive; . = no result given.

SMILES	Statin myotox sup	FGF22 binding	E-selectin induc	Xi reactivation	DENV2 CPE	PglD DTNB
O=C(N/N=C/c1ccc([N+](=O)[O-])cc1)c1ccc(COc2ccccc2-c2ccccc2)cc1	.	43.7*	.	0.0	-9.1	.
C[C@@H]1CCCCO[C@H](CN(C)C(=O)Nc2cccc3ccccc23)[C@@H](C)CN([C@H](C)CO)C(=O)c2cc(NS(=O)(=O)c3ccc(Cl)cc3)ccc2O1	52.7	-0.3	.	-0.1	-5.5	0.3
CC1=C(C#N)C(=O)NC(=O)/C1=C\c1ccc(-c2cc(C)c(C)cc2[N+](=O)[O-])o1	-0.9	1.6*	.	0.0	8.4	-3.9
COc1ccc(Cc2c(-c3ccco3)nc3c(C)cc(Br)cn23)c(C)c1	-72.0	0.1	.	-0.1	22.6*	3.2
C[C@H]1CN([C@@H](C)CO)C(=O)Cc2cc(NS(=O)(=O)c3ccccc3)ccc2O[C@H]1CN(C)Cc1ccc(C(F)(F)F)cc1	16.4	0.0	42.0*	0.1	-3.0	-0.7
Cc1ccccc1S(=O)(=O)N1C[C@@H](O)COC[C@H]2O[C@@H](CC(=O)N3CCC(Cc4ccccc4)CC3)CC[C@@H]21	1.1	0.2	0.2	-0.1	8.0	0.4
O=C1NC(c2ccc(-c3ccccc3[N+](=O)[O-])o2)C(C(=O)c2ccccc2)C(O)(C(F)(F)F)N1 (stereo not given)	8.3	43.1*	.	-0.1	.	.
O=c1c2cc(Br)ccc2[nH]c(=S)n1Cc1ccccn1	.	-0.1	.	0.0	31.3*	.
COc1ccccc1-c1cn(CC[C@@H]2CC[C@H](NC(=O)C3CC3)[C@@H](CO)O2)nn1	5.5	-0.3	0.1	1.4	1.7	-1.2
C[C@H](NC(=O)C[C@H]1CC[C@H](NC(=O)CN2CCOCC2)[C@H](CO)O1)c1ccccc1	2.0	0.0	0.2	-0.3	?	1.7
Cc1cccc(NC(=O)Nc2ccc3c(c2)C(=O)N(C)[C@@H]2CC[C@@H](CC(=O)O)O[C@@H]2CO3)c1	7.0	0.0	0.0	0.3	.	0.1
CO[C@@H]1CN(C)C(=O)c2cc(NS(=O)(=O)c3ccccc3)ccc2OC[C@H](C)NC[C@H]1C	11.4	-0.2	-0.1	0.1	1.6	2.4
C[C@@H]1CN([C@@H](C)CO)C(=O)Cc2cc(NS(=O)(=O)c3ccccc3)ccc2O[C@H]1CN(C)C(=O)Nc1ccccc1	11.4	-0.1	0.3	0.0	-11.3	1.3
CN1C(=O)c2cc(NC(=O)c3cscn3)ccc2OC[C@H]2O[C@H](CC(=O)NCc3ccc(Cl)c(Cl)c3)CC[C@H]21	78.2*	0.1	0.3	0.0	5.4	0.1
CC(=O)N1CCN(c2nnnn2-c2ccccc2)CC1	126.3*	.	.	.	.	-2.7
CC(=O)N(c1ccccc1C)S(=O)(=O)c1ccc(Cl)cc1	.	43.2*	.	-0.1	-3.3	.
O=C(COC(=O)Cc1cccs1)Nc1cccc(S(=O)(=O)N2CCOCC2)c1	.	0.0	0.0	0.3	7.6	.
Cc1nc2ncnn2c(N2CCN(C(c3ccccc3)c3ccccc3)CC2)c1C	79.1*	.	.	.	.	-0.4
Cc1[nH]c2ccccc2c1CC(=O)Nc1ccc(N(C)c2cccnc2)c(-c2ccc(F)c(F)c2)c1	.	-0.2	1.8	0.0	83.5*	.
COc1cccc(C(=O)C(C#N)=C(SC)SC)c1	.	0.2	0.1	0.0	33.9*	7.9
CCOC(=O)c1c[nH]n2c(=S)ncnc12	-0.5	43.3*	1.0	0.3	-5.8	1.2
CCCNC(=O)N(C)C[C@@H]1Oc2ncc(Br)cc2C(=O)N([C@H](C)CO)C[C@H]1C	3.3	0.1	0.2	-0.8	?	3.6
O=c1c2ccccc2nc2c3ccccc3c(NCCO)nn12	-2.1	0.3	0.9	0.2	73.1*	0.4
O=C(NC1CCCCC1)N1CC(=O)N2[C@H](C1)[C@H](c1ccc(-c3cccc(F)c3)cc1)[C@@H]2CO	.	0.5	-0.5	0.1	2.8	.
Cc1noc(C)c1NC(=O)Nc1ccc2c(c1)C(=O)N([C@@H](C)CO)C[C@@H](C)[C@@H](CN(C)Cc1ccc(Cl)c(Cl)c1)OCCCC[C@@H](C)O2	.	-0.2	0.0	0.3	30.4*	0.5
SMILES	Statin myotox sup	FGF22 binding	E-selectin induc	Xi reactivation	DENV2 CPE	PglD DTNB
CC(C)(C)C1C/C(=C/c2ccccn2)C(=O)/C(=C/c2ccccn2)C1 (stereo not given)	116.4*	.	.	.	.	6.0
CO[C@H]1CN(C)C(=O)c2cc(NC(=O)CC(F)(F)F)ccc2OC[C@H](C)N(C(=O)C2CCCCC2)C[C@H]1C	.	-0.2	0.0	-0.4	50.1*	.
C[C@@H]1CN([C@@H](C)CO)C(=O)Cc2cc(NC(=O)Cc3ccccc3)ccc2O[C@@H]1CN(C)S(=O)(=O)c1cn(C)cn1	-3.3	-0.1	-3.1	0.2	9.4	-1.8
Cc1ccc(S(=O)(=O)Nc2cccc3c2O[C@H](CN(C)Cc2ccc(C(=O)Nc4ccccc4N)cc2)[C@H](C)CN([C@H](C)CO)C3=O)cc1	23.4	-0.2	2.6	1.3	21.1*	11.0
COc1ccc(NC(=O)CN2CCN(C(C)=O)CC2)cc1S(=O)(=O)N1CCOCC1	-11.3	-0.1	-0.4	0.0	-3.3	-2.1
CCNC(=O)C[C@H]1C=C[C@@H](NC(=O)C2CCC2)[C@@H](CO)O1	1.3	-0.3	-0.3	-0.4	6.6	2.7
COc1ccc([C@H]2CC=CC[C@H](C)Oc3ccccc3C(=O)N(C)[C@@H](C)C(=O)N2)c(OC)c1 (mixture of isomers)	.	.	.	0.0	.	.
Cc1ccc2c(c1)c1nnc(SCC(=O)Nc3ccccc3C(F)(F)F)nc1n2CC(=O)O	.	0.4	.	0.0	-0.4	.
CC1=C(C(=O)N(C(C)C)C(C)C)CC(CC(=O)NCCCCc2ccccc2)C(=O)N1Cc1ccccc1 (stereo not given)	5.2	0.0	-1.2	-0.1	3.5	5.1
C[C@@H]1CN([C@H](C)CO)C(=O)c2cc(-c3ccc(C#N)cc3)cnc2O[C@H]1CN(C)C(=O)CN(C)C	9.2	0.1	0.1	-0.9	-6.2	1.9
Cc1noc(C)c1NC(=O)N(C)C[C@@H]1Oc2ccc(NC(=O)Nc3ccc(F)cc3)cc2CC(=O)N([C@@H](C)CO)C[C@H]1C	7.7	-0.1	-0.1	7.3	0.8	-2.8
CS(=O)(=O)N(CC(=O)Nc1ccccc1C(=O)N1CCOCC1)c1ccc2c(c1)OCO2	1.5	.	.	.	.	.
O=C(c1cnccn1)N1CCN(C/C=C/c2ccccc2)CC1	102.3*	.	.	.	.	-0.5
COc1ccccc1NC(=O)c1ccc2nc(-c3ccccc3)c(-c3ccccc3)nc2c1	83.8*	.	.	.	.	0.2
Cc1cc(C)n2c(NC3CCCC3)c(-c3cc4ccccc4o3)nc2n1	.	-0.4	0.2	-0.1	-9.3	.
COc1ccc(S(=O)(=O)N(C)C[C@@H]2Oc3c(NS(=O)(=O)c4ccc(C)cc4)cccc3C(=O)N([C@@H](C)CO)C[C@@H]2C)cc1	.	-1.0	-0.4	-1.1	16.0	.
C/C=C(/C)C(=O)O[C@@H]1[C@H](OC(=O)C=C(C)C)c2c(ccc3ccc(=O)oc23)OC1(C)C	0.9	-0.1	-0.5	0.0	.	-7.6
O=C(C[C@H]1C=C[C@@H](NC(=O)CCN2CCCCC2)[C@H](CO)O1)Nc1ccccc1	.	.	0.0	-0.2	15.4	.
